Measurements: ChEMBL document CHEMBL1137547, “Synthesis and antifungal activities of novel 2-aminotetralin derivatives” (2007)
In brackets after ≈: the same amount, converted by molar mass.

Columns and labels:
Format in all cases: functional
Candida albicans = assay: Antifungal activity against Candida albicans after 24 hrs
Method in brief: (§1)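 Candida yeasts were tested by NCCLS microdilution in RPMI 1640 buffered with 0.165 M MOPS and incubated at 35 °C. Compounds were dissolved in DMSO and serially diluted in medium. Isolates came from ATCC or the clinic. The MIC was read at 24 h as the lowest concentration achieving ≥80% growth inhibition versus the control.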

Candida parapsilosis = assay: Antifungal activity against Candida parapsilosis after 24 hrs; conditions: Lodderomyces parapsilosis; method in brief: as §1
Cryptococcus neoformans = assay: Antifungal activity against Cryptococcus neoformans after 72 hrs
Method in brief: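 Cryptococcus neoformans was tested by NCCLS serial dilution in MOPS-buffered (0.165 M) RPMI 1640 at 35 °C. Compounds were dissolved in DMSO and diluted in medium. The MIC was read at 72 h as the lowest concentration giving turbidity inhibition of ≥80% relative to the growth control.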

Trichophyton rubrum = assay: Antifungal activity against Trichophyton rubrum
Method in brief: (§2)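 Dermatophytes were tested by NCCLS serial dilution in RPMI 1640 with 0.165 M MOPS and incubated at 28 °C. Compounds were dissolved in DMSO and diluted in medium. Strains came from ATCC or clinical isolates. The MIC was read at 7 d as the lowest concentration reducing turbidity by ≥80% relative to the drug-free control.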

Fonsecaea compacta = assay: Antifungal activity against Fonsecaea compacta
Method in brief: (§3)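 NCCLS broth serial dilution in RPMI 1640 buffered with 0.165 M MOPS. Compounds were dissolved in DMSO and serially diluted in medium. Strains came from ATCC or clinical isolates. The growth MIC for filamentous fungi was read at 7 d, taken as the lowest concentration giving ≥80% turbidity inhibition versus the growth control.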

Aspergillus fumigatus = assay: Antifungal activity against Aspergillus fumigatus; method in brief: as §3
Microsporum = assay: Antifungal activity against Microsporum gypseum; method in brief: as §2

Row | Structure (SMILES) | MIC (Candida albicans) [µM] | MIC (Candida parapsilosis) [µM] | MIC (Cryptococcus neoformans) [µM] | MIC (Trichophyton rubrum) [µM] | MIC (Fonsecaea compacta) [µM] | MIC (Aspergillus fumigatus) [µM] | MIC (Microsporum) [µM]
1 | CCCCCCCCCCCCCCCCCCNC1CCc2c(cccc2OC)C1 (configuration not stated) | > 64 | > 64 | > 64 | 32 (≈ 13.8 µg/mL) | 64 (≈ 27.5 µg/mL) | > 64 | 16 (≈ 6.88 µg/mL)
2 | CCCCCCCCCCCCCCCCCCNC1CCc2cc(OC)ccc2C1 (configuration not stated) | 64 (≈ 27.5 µg/mL) | > 64 | > 64 | 8 (≈ 3.44 µg/mL) | > 64 | > 64 | > 64
3 | CCCCCCCCCCCCCCCCCCNC1CCc2ccc(OC)cc2C1 (configuration not stated) | > 64 | > 64 | > 64 | 8 (≈ 3.44 µg/mL) | > 64 | > 64 | 64 (≈ 27.5 µg/mL)
4 | CCCCCCCCCCCCCCCCCCNC1CCc2cccc(OC)c2C1 (configuration not stated) | > 64 | > 64 | 64 (≈ 27.5 µg/mL) | 2 (≈ 0.859 µg/mL) | > 64 | > 64 | 64 (≈ 27.5 µg/mL)
5 | CCCCCCCCCCCCCCCCCCNC1CCc2c(O)cccc2C1 (configuration not stated) | 64 (≈ 26.6 µg/mL) | > 64 | > 64 | 16 (≈ 6.65 µg/mL) | > 64 | > 64 | > 64
6 | CCCCCCCCCCCCCCCCCCNC1CCc2ccc(O)cc2C1 (configuration not stated) | 16 (≈ 6.65 µg/mL) | > 64 | > 64 | 2 (≈ 0.831 µg/mL) | 64 (≈ 26.6 µg/mL) | > 64 | > 64
7 | CCCCCCCCCCCCCCNC1CCc2ccc(OC)cc2C1 (configuration not stated) | 4 (≈ 1.49 µg/mL) | > 64 | 16 (≈ 5.98 µg/mL) | 0.0625 (≈ 0.0234 µg/mL) | 64 (≈ 23.9 µg/mL) | > 64 | 4 (≈ 1.49 µg/mL)
8 | CCCCCCCCCCCCCCNC1CCc2cccc(OC)c2C1 (configuration not stated) | 4 (≈ 1.49 µg/mL) | 16 (≈ 5.98 µg/mL) | 32 (≈ 12 µg/mL) | 0.5 (≈ 0.187 µg/mL) | 32 (≈ 12 µg/mL) | > 64 | 2 (≈ 0.747 µg/mL)

Now from value to compound:

Row | MIC (Candida albicans) [µM] | MIC (Candida parapsilosis) [µM] | MIC (Cryptococcus neoformans) [µM] | MIC (Trichophyton rubrum) [µM] | MIC (Fonsecaea compacta) [µM] | MIC (Aspergillus fumigatus) [µM] | MIC (Microsporum) [µM] | Structure (SMILES)
9 | 64 (≈ 16.2 µg/mL) | > 64 | > 64 | 0.5 (≈ 0.127 µg/mL) | 32 (≈ 8.11 µg/mL) | > 64 | 32 (≈ 8.11 µg/mL) | Oc1cccc2c1CC(NCc1ccccc1)CC2 (configuration not stated)
10 | 32 (≈ 13.3 µg/mL) | > 64 | > 64 | 8 (≈ 3.33 µg/mL) | > 64 | > 64 | 64 (≈ 26.6 µg/mL) | CCCCCCCCCCCCCCCCCCNC1CCc2cc(O)ccc2C1 (configuration not stated)
11 | 64 (≈ 16.2 µg/mL) | > 64 | > 64 | 8 (≈ 2.03 µg/mL) | > 64 | > 64 | > 64 | Oc1ccc2c(c1)CCC(NCc1ccccc1)C2 (configuration not stated)
12 | > 64 | > 64 | > 64 | 8 (≈ 1.91 µg/mL) | > 64 | > 64 | > 64 | Oc1cccc2c1CCC(Nc1ccccc1)C2 (configuration not stated)
13 | > 64 | > 64 | > 64 | 32 (≈ 8.56 µg/mL) | > 64 | > 64 | 4 (≈ 1.07 µg/mL) | COc1cccc2c1CC(NCc1ccccc1)CC2 (configuration not stated)
14 | 64 (≈ 16.2 µg/mL) | > 64 | > 64 | 0.125 (≈ 0.0317 µg/mL) | > 64 | > 64 | > 64 | Oc1cccc2c1CCC(NCc1ccccc1)C2 (configuration not stated)
15 | > 64 | > 64 | > 64 | 32 (≈ 9.07 µg/mL) | > 64 | > 64 | 16 (≈ 4.53 µg/mL) | COc1ccc(NC2CCc3cccc(OC)c3C2)cc1 (configuration not stated)
16 | > 64 | > 64 | > 64 | 2 (≈ 0.507 µg/mL) | > 64 | > 64 | 32 (≈ 8.11 µg/mL) | COc1cccc2c1CCC(Nc1ccccc1)C2 (configuration not stated)
17 | > 64 | > 64 | > 64 | 0.5 (≈ 0.127 µg/mL) | > 64 | > 64 | 32 (≈ 8.11 µg/mL) | COc1ccc2c(c1)CCC(Nc1ccccc1)C2 (configuration not stated)
18 | > 64 | 64 (≈ 17.2 µg/mL) | > 64 | 0.5 (≈ 0.135 µg/mL) | > 64 | > 64 | 32 (≈ 8.62 µg/mL) | COc1ccc(NC2CCc3ccc(O)cc3C2)cc1 (configuration not stated)
19 | > 64 | > 64 | 64 (≈ 16.2 µg/mL) | 4 (≈ 1.01 µg/mL) | > 64 | > 64 | 64 (≈ 16.2 µg/mL) | COc1ccc2c(c1)CC(Nc1ccccc1)CC2 (configuration not stated)
20 | > 64 | > 64 | 32 (≈ 7.66 µg/mL) | 4 (≈ 0.957 µg/mL) | 64 (≈ 15.3 µg/mL) | > 64 | 32 (≈ 7.66 µg/mL) | Oc1cccc2c1CC(Nc1ccccc1)CC2 (configuration not stated)
21 | > 64 | > 64 | > 64 | 1 (≈ 0.288 µg/mL) | > 64 | > 64 | 16 (≈ 4.6 µg/mL) | COc1ccc2c(c1)CCC(Nc1ccc(Cl)cc1)C2 (configuration not stated)
